Measured values from publication PMC11840771 (ACS Omega, 2025).
Like-named read-outs stand apart in the source and are kept apart here.

Tests used:
[1] = biological target: T1, HER2-TK (Homo sapiens, UniProt P04626); assay: SPR kinetic analysis of binding to immobilized HER2-TK
[2] = tested on: SKOV3 (HER2-positive cell); assay: MTT cell viability assay, SKOV3; assay type: cell-based, human; details: read-out: cell inhibition IC50 SKOV3 (HER2-positive cell), 72 h, mean ± SD
In short: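 SKOV3 cells grown in DMEM at 37 °C, 5% CO2, seeded at 1 × 10^4 cells/well and left 16 h. Test compound from DMSO stock (final DMSO ≤1%) was added in complete medium, 2-fold dilutions from 100 μM, for 72 h. MTT added for 3 h at 37 °C, formazan dissolved in DMSO, read at 550/590 nm. Triplicate; IC50 by nonlinear regression.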

[3] = biological target: T1, HER2-TK; assay: HER2-TK inhibitory activity assay; assay type: biochemical
[4] = SPR, PBS pH 7.4 with 5% DMSO, mean ± SD

T1 sequence (P04626 676-1255 limits assumed): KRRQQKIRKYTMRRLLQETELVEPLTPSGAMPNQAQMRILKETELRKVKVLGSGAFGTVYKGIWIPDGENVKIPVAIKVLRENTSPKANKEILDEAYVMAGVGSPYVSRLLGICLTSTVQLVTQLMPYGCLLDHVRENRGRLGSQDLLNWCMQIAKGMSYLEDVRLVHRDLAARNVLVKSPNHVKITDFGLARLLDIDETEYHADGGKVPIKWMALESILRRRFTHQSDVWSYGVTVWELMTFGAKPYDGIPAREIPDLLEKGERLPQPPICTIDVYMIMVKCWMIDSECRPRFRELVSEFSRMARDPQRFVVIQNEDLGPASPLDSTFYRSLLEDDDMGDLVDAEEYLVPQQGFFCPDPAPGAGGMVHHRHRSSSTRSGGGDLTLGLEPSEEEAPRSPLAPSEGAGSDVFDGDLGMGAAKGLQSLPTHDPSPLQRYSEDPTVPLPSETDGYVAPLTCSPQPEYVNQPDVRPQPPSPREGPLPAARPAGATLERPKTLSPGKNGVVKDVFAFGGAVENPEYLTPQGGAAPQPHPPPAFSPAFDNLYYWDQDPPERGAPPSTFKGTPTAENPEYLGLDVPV

Row | Compound | kd [1, 4] | IC50 [2] [µM] | Kd [1] [µM] | IC50 [3] [µM] | kd ([1]; SPR) | kon ([1]; pH 7.4, read-out: ka) [M⁻¹ s⁻¹] | ka [1, 4] | kon ([1]; read-out: association rate constant (ka)) [M⁻¹ s⁻¹]
1 | CN(C)C/C=C/C(=O)Nc1cc2c(Nc3ccc(F)c(Cl)c3)ncnc2cc1O[C@H]1CCOC1 [Afatinib, reference compound] | 9.95 ± 0.16 10^–3/s | 8.4 ± 0.9 | – | – | – | – | – | –
2 | CS(=O)(=O)CCNCc1ccc(-c2ccc3ncnc(Nc4ccc(OCc5cccc(F)c5)c(Cl)c4)c3c2)o1 [Lapatinib, reference compound] | – | 8 ± 1.4 | – | – | – | – | – | –
3 | C=C(C)[C@@H]1CCC(C)=C[C@H]1c1c(O)cc(CCCCC)cc1O [CBD, cannabidiol] | 6.33 ± 0.06 10^–3/s | 13.8 ± 1.7 | 6.16 ± 0.25 | 0.038 ± 0.002 | – | – | – | –
4 | CCCCCc1cc(O)c2c(c1)OC(C)(C)c1ccc(C)cc1-2 [CBN, cannabinol] | 3.14 ± 0.09 10^–3/s | – | 26 ± 2.97 | 0.0874 ± 0.0017 | 3.14 × 10^–3 s^–1 | 122 ± 11 | – | –
5 | CCCCCc1cc(O)c(C/C=C(\C)CCC=C(C)C)c(O)c1 [CBG, cannabigerol] | 3.77 ± 0.02 10^–3/s | 16.6 ± 1 | 17.1 ± 0.8 | 0.0247 ± 0.0026 | – | – | 2.21 ± 0.11 10^2/(M·s) | 221
